The list is not random: actives were taken first. Their share in the collection is about 2.3%.
TRPC4 agonist – activators of mouse TRPC4 channel, primary screen, Fluo4 calcium, HEK293 TRPC4beta/mu-opioid cells; Fluo4 calcium fluorescence; hits give high values; B-score at 10 µM; 310,000 compounds, 0.49% hits; AID 2237, 2010;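 active = B-score above 5 SD of library B-scores, and initial fluorescence ratio not above library mean plus 5 SD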;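 note: positive B-score marks a calcium rise read as TRPC4 activation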
Target sequence (Q9QUQ5 whole entry, looked up): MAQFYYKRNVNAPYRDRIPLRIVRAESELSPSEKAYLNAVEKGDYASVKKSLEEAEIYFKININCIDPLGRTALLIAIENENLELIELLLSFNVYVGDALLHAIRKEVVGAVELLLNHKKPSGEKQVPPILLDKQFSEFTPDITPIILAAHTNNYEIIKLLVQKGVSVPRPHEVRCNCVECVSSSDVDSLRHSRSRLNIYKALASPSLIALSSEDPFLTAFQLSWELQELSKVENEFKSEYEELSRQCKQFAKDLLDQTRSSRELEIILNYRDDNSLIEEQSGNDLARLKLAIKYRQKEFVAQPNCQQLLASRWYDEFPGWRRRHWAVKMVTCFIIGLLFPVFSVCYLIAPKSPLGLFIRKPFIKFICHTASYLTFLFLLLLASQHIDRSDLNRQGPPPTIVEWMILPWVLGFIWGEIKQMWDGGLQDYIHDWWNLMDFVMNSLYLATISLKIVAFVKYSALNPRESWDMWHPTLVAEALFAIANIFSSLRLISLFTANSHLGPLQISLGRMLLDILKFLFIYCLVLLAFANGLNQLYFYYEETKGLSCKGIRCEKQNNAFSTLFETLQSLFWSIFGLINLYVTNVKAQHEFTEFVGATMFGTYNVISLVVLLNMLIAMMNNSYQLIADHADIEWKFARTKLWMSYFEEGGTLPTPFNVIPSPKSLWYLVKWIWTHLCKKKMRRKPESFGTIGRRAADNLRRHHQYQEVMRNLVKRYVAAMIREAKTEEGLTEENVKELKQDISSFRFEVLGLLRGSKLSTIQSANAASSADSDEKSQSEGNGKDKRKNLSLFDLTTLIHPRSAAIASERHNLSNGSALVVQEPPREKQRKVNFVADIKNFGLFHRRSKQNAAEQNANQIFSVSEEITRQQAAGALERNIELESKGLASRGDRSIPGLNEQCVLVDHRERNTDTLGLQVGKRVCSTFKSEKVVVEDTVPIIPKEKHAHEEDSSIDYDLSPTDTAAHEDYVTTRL
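Assay system – TRPC4beta and mu-opioid receptor HEK293 stable cells · Measured by – Fluo4 fluorescence, kinetic · Schedule – dye loading 45 min room temperature, 110 s kinetic read · Read-out – B-scored integrated calcium fluorescence ratio · Controls – buffer and maximal DAMGO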
TRPC4 inh – inhibitors of mouse TRPC4 channel, primary screen, Fluo4 calcium, HEK293 TRPC4beta/mu-opioid cells. B-score at 10 µM. DAMGO-evoked Fluo4 calcium flux; hits give low values. 300,000 compounds, 0.39% hits. Short transient receptor potential channel 4 (Mus musculus), Q9QUQ5;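 active = B-score over 3 SD under the library average, no early fluorescence shift, positive overall ratio signal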
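test system = HEK293 cells with stable TRPC4beta plus mu-opioid receptor expression | detection = Fluo4 Ca2+ flux fluorescence | read-out = integrated fluorescence ratio relative to baseline, converted to per-well B score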
TRPC4 PAM – positive allosteric modulators of TRPC4, primary screen, cell-based, mouse TRPC4beta, HEK293 mu-opioid, Fluo-4 calcium; B-score at 10 µM; 310,000 compounds, 0.42% hits; DAMGO EC20, Fluo-4 Ca2+ flux; hits give high values; AID 2227, 2009;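 active = B-score of calcium response area above 5 SD of library B-scores, with initial fluorescence ratio within 5 SD of library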;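 note: B-score of integrated fluorescence ratio over time as area under calcium response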
TRPC6 inh – mouse TRPC6 channel inhibitors, primary screen, cell-based, HEK293, membrane potential dye. Short transient receptor potential channel 6 (Mus musculus), Q61143. ACh-evoked depolarization; hits give low values. B-score at 10 µM. 310,000 compounds, 1.1% hits;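 active = B-score under library mean minus 3 SD, initial fluorescence not abnormally high, positive integrated signal ratio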;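 note: B-score derived from integrated fluorescence ratio over the kinetic read; more negative B-score means stronger inhibition of depolarization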
TRPC6 act – mouse TRPC6 channel activators, primary screen, cell-based, HEK293, membrane potential dye; B-score at 10 µM; HEK293-TRPC6 membrane potential dye fluorescence; hits give high values; Short transient receptor potential channel 6 (Mus musculus), Q61143; 310,000 compounds, 0.13% hits; AID 2550, 2010;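 active = B-score of the integrated fluorescence ratio above library mean plus 3 SD, and starting fluorescence ratio within library mean plus 5 SD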;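 note: higher score means more depolarization so channel activation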
The depositor's hits bear a star; i = inactive.

SMILES	TRPC4 agonist	TRPC4 inh	TRPC4 PAM	TRPC6 inh	TRPC6 act
O=C(NCCCN1CCN(c2cccc(Cl)c2)CC1)C1CCC(=O)N1Cc1ccccc1Cl (stereo not drawn)	i	-6*	i	i	i
NC(=O)c1nsc(C(=O)N(Cc2ccco2)C(C(=O)NCc2ccccc2)c2ccc(O)cc2)c1N (stereo not drawn)	i	-8*	i	i	i
O=c1[nH]cnc2sc3c(c12)CCN(Cc1ccccc1)C3	i	i	i	i	i
Cc1ccc(C)c(NC(=O)c2cc(=O)c3ccccc3o2)c1	i	i	12*	i	i
CCCCN(C)CCCNC(=O)C1CCC(CNS(=O)(=O)c2c(C)cc(C)cc2C)CC1 (stereo not drawn)	i	i	12*	i	i
Cc1ccc(NC(=O)C(NC2CCCC2)c2ccccc2)cc1Cl (stereo not drawn)	i	i	i	i	i
COc1ccccc1CNc1ncc(-c2ccc(F)cc2)n1C	i	i	i	i	i
COc1ccc2[nH]c3c(c2c1)CCNC3c1ccc([N+](=O)[O-])o1 (stereo not drawn)	i	i	i	i	i
O=C1Nc2ccccc2C12Nc1ccccc1-c1nc3ccccc3n12 (stereo not drawn)	i	i	i	i	i
CC(C)CCN1C(=O)c2cccc3c(N)ccc(c23)C1=O	i	i	i	i	i
O=C(NCc1ccco1)c1ccc2nc3sc4c(c3c(=O)n2c1)CCCC4	i	-6*	i	i	i
CCOc1ccc(-c2cc(NC(=O)c3c(F)cccc3F)c(C(=O)O)s2)cc1	i	-5*	i	i	i
COc1cc(S(=O)(=O)N2CCC(N3CCCCC3)CC2)ccc1-n1cnnn1	i	i	17*	i	i
Cc1ccc(C)c(OCCC(=O)NCCc2ccc(S(N)(=O)=O)cc2)c1	i	i	i	i	i
Cn1c(N2CCN(C(=O)Nc3ccc(C(F)(F)F)cc3)CC2)nc2ccccc21	94*	i	i	i	i
CCCCC(c1nnnn1CC1CCCO1)N1CCN(Cc2ccccc2)CC1 (stereo not drawn)	93*	-6*	i	i	i
O=C(CSc1nnc(-c2ccc(F)cc2)o1)NC1CCCC1	i	i	i	i	i
CCOCCCn1cnc2c(c1=O)c1nc3ccccc3nc1n2-c1ccccc1	i	i	i	i	i
COc1cc(C(C)=O)ccc1OCC(=O)N(CCC1=CCCCC1)c1c(N)n(Cc2ccccc2)c(=O)[nH]c1=O	i	i	i	i	i
Cn1nnnc1SCC(=O)NC(=O)c1cccc([N+](=O)[O-])c1	i	i	i	i	i
CCn1c(C2CC(=O)N(Cc3ccccc3)C2)nc2ccccc21 (stereo not drawn)	i	i	16*	i	i
Cc1cc(C)c(S(=O)(=O)Nc2nnc(C3CCCCC3)s2)c(C)c1	i	i	i	i	i
CCOC(=O)C1=NN(C(=O)c2ccccc2)C(O)(c2ccc(C)cc2)C1 (stereo not drawn)	i	i	i	i	i
Cc1nn(-c2nc3ccccc3n2Cc2ccccc2)c2c1C(=O)CC(C)(C)C2	i	-6*	i	i	i
O=C(Nc1cc([N+](=O)[O-])ccc1N1CCCC1)c1ccccc1	i	i	i	i	i
SMILES	TRPC4 agonist	TRPC4 inh	TRPC4 PAM	TRPC6 inh	TRPC6 act
Cc1cccc(C(=O)NNC(=S)NC(=O)c2ccccc2)c1	173*	i	i	i	i
COc1ccccc1OCc1ccc(C(=O)N2CCOCC2)o1	i	i	i	i	i
Cc1ccc(NC(=O)CN2CCc3ccccc3C2)cc1S(=O)(=O)N1CCOCC1	70*	-9*	i	i	i
CCOC(=O)c1ccc(-n2c(CN3CCC(O)CC3)nc3ccc([N+](=O)[O-])cc3c2=O)cc1	i	i	i	i	i
CCCCOc1ccc(CSC(CC(=O)O)C(=O)O)cc1 (stereo not drawn)	i	i	i	i	i
c1ccc(-c2ccccc2OCCOCCN2CCCCC2)cc1	i	-5*	i	i	i
CN(C)C(CNC(=O)c1ccc(NC(=O)c2cccs2)cc1)c1ccccc1 (stereo not drawn)	i	i	i	i	i
Cc1ccc2c(c1)N(C(=O)CCC(=O)Nc1ccccc1Br)CC(C)O2 (stereo not drawn)	i	-9*	i	i	i
Cc1ccc(C)c(N(CC(=O)N/N=C/c2ccc(-c3ccc([N+](=O)[O-])cc3)o2)S(=O)(=O)c2ccccc2)c1	i	i	i	i	i
Cc1ccc(-c2cn(-c3ccc(SC(F)F)cc3)c3[n+]2CCC3)cc1	i	i	i	i	i
CCCCCC(=O)NNC(=S)NC(=O)c1ccccc1[N+](=O)[O-]	i	i	i	i	i
Cc1cccc(OCC(=O)Nc2cc(S(=O)(=O)N3CCCCC3)ccc2N2CCN(C)CC2)c1	i	i	11*	i	i
CC(C)(C)c1ccc(C(=O)N2CCC(=O)N(C(COCc3ccccc3)Cc3ccccc3)CC2)cc1 (stereo not drawn)	50*	i	i	i	i
ON(Cc1c(F)cccc1Cl)Cc1c(F)cccc1Cl	i	i	i	i	i
CCC(C)(C)c1ccc(OCCCC[n+]2cccc(C)c2C)c(C(C)(C)CC)c1	i	i	i	-5.3*	i
O=[N+]([O-])c1cc(-c2ccc(/C=N/n3cnnc3)o2)ccc1Cl	i	i	i	-13*	i
CCCCN(C)CCNC(=O)c1ccc(Cn2c(=S)[nH]c3ccc(Br)cc3c2=O)cc1	i	i	25*	i	i
FC(F)(Cl)c1nnc2ccc(Cl)nn12	i	i	i	i	i
N=c1c(C(=O)NCc2ccc3c(c2)OCO3)cc2c(=O)n3ccccc3nc2n1Cc1cccnc1	i	i	i	i	i
O=[N+]([O-])c1ccc(C[n+]2cc(-c3ccc(Cl)c(Cl)c3)n3c2CCCCC3)cc1	i	i	i	i	i
CCCc1ccc2oc(C(=O)N(Cc3nccn3C)C(C)C)c(C)c2c1	i	i	i	i	i
O=C(COc1ccc(Br)cc1)c1ccc2c(c1)CCCC2	i	i	12*	i	i
CCCOc1cccc(C(=O)NCCNC(=O)c2ccco2)c1	i	-6*	i	i	i

Bioassay records from PubChem.
